In brackets after ≈: the same amount, converted by molar mass. Activity calls are given as the source filed them. The calls are words filed in the database; no cut-off is given here.
Tests used:
Escherichia coli [1] = test: Bactericidal activity against yafQ gene-deficient Escherichia coli K-12 BW25113 biofilm assessed as log reduction of viable cells after 24 hrs; format: functional, organism-based
Outline: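 Biofilms grown on the 96-peg polystyrene lid of a Calgary biofilm device. Inoculum was a 1.0 McFarland suspension diluted 30-fold in growth medium (~1.0 × 10^7 CFU/ml). Grown 24 h at 37°C, 125 rpm, 95% humidity, then saline-rinsed and exposed to twofold antibiotic dilutions. Rinsed twice, sonicated 5 min in LB + 1% Tween 20, plated on LB agar ≥24 h at 37°C. Mean log killing taken from viable counts.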

Escherichia coli [2] = test: Bactericidal activity against Escherichia coli K-12 BW25113 biofilm harboring pCA24N ptac::yafQ plasmid assessed as log reduction of viable cells after 24 hrs pretreated with 5 uM of IPTG for 4 hrs; format: functional, organism-based
Outline: (§1)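 Biofilms grown 24 h at 37°C, 125 rpm, 95% humidity on Calgary device pegs from ~1.0 × 10^7 CFU/ml inoculum. Strain carries IPTG-inducible pCA24N vector, grown with 30 μg/ml chloramphenicol. Biofilms were rinsed, then induced 4 h at 37°C, 125 rpm in LB with chloramphenicol and 5 μM IPTG before twofold antibiotic dilutions. Survivors were recovered by sonication in LB plus 1% Tween 20 and plated; mean log killing calculated.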

Escherichia coli [3] = test: Antimicrobial activity against Escherichia coli K-12 BW25113 by broth microdilution method; format: functional
Outline: (§2)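 Broth microdilution MIC per CLSI protocol; wild-type and ΔyafQ strains from Keio collection, stored at −70°C in LB with 8% DMSO, cultured on LB agar at 37°C.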

Escherichia coli [4] = test: Antimicrobial activity against yafQ gene-deficient Escherichia coli K-12 BW25113 by broth microdilution method; format: functional; outline: as §2
Escherichia coli [5] = test: Bactericidal activity against yafQ gene-deficient Escherichia coli K-12 BW25113 biofilm assessed as log reduction of viable cells after 24 hrs relative to wild-type Escherichia coli K-12 BW25113; format: functional
Outline: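 Biofilms grown 24 h at 37°C, 125 rpm, 95% humidity on Calgary device pegs from ~1.0 × 10^7 CFU/ml inoculum (1.0 McFarland diluted 30-fold). After a saline rinse, biofilms went into twofold antibiotic dilutions, were rinsed twice, and sonicated 5 min in LB with 1% Tween 20. Survivors were counted on LB agar after ≥24 h at 37°C. Mean log killing compared with wild type; significance required ≥50-fold difference and non-overlapping SDs.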

Escherichia coli [6] = test: Effect on survival of Escherichia coli K-12 BW25113 biofilm harboring pCA24N ptac::yafQ plasmid assessed as increase in cell survival after 24 hrs pretreated with 5 uM of IPTG for 4 hrs relative to wild-type Escherichia coli K-12 […]; format: functional; outline: as §1
Escherichia coli [7] = test: Bactericidal activity against yafQ gene-deficient Escherichia coli K-12 BW25113 stationary-phase planktonic cell assessed as log reduction of viable cells after 24 hrs; format: functional, organism-based
Outline: (§3)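 Stationary-phase planktonic cells from LB grown 18–20 h at 225 rpm, 37°C, then pelleted and resuspended at 2× concentration in fresh medium. 100 μl cells added to 100 μl of 2× twofold antibiotic dilutions. Starting counts by viable plating. Recovery, dilution and counting as for biofilms (LB + 1% Tween 20, LB agar ≥24 h at 37°C); mean log killing calculated.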

Escherichia coli [8] = test: Bactericidal activity against Escherichia coli K-12 BW25113 stationary-phase planktonic cell assessed as log reduction of viable cells after 24 hrs; format: functional, organism-based; outline: as §3

Row | Compound | Activity (Escherichia coli [1]) | Activity (Escherichia coli [2]) | MIC (Escherichia coli [3]) [µg/mL] | MIC (Escherichia coli [4]) [µg/mL] | FC (Escherichia coli [5]) | fold change (FC) (Escherichia coli [6]) | Activity (Escherichia coli [7]) | Activity (Escherichia coli [8])
1 | CO[C@H]1/C=C/O[C@@]2(C)Oc3c(C)c(O)c4c(O)c(c(/C=N/N5CCN(C)CC5)c(O)c4c3C2=O)NC(=O)/C(C)=C\C=C\[C@H](C)[C@H](O)[C@@H](C)[C@@H](O)[C@@H](C)[C@H](OC(C)=O)[C@@H]1C [RIFAMPIN] | Active | Active | 16 (≈ 19.4 µM) | 16 (≈ 19.4 µM) | – | – | – | –
2 | C[C@H]1c2cccc(O)c2C(=O)C2=C(O)[C@]3(O)C(=O)C(C(N)=O)=C(O)[C@@H](N(C)C)[C@@H]3[C@@H](O)[C@@H]21.O [DOXYCYCLINE] | Active | Active | 4 | 3 | – | – | – | –
3 | Cc1nnc(SCC2=C(C(=O)O)N3C(=O)[C@@H](NC(=O)Cn4cnnn4)[C@H]3SC2)s1 [CEFAZOLIN] | – | inactive | 4 (≈ 8.8 µM) | 4 (≈ 8.8 µM) | 2400 | 10000 | Active | Active
4 | NC[C@H]1O[C@H](O[C@H]2[C@H](O)[C@@H](O[C@H]3O[C@H](CO)[C@@H](O)[C@H](N)[C@H]3O)[C@H](N)C[C@@H]2N)[C@H](N)C[C@@H]1O [TOBRAMYCIN] | – | inactive | 1.5 (≈ 3.21 µM) | 2 (≈ 4.28 µM) | 760 | 3300 | Active | Active
